Source: PubChem BioAssay (several laboratories)
MEKK3 PB1 HTS: modulators of MEKK3-MEK5 PB1 binding, primary screen, biochemical, wildtype MEKK3, multiplex bead flow cytometry, Alexa488-MEK5; Mitogen-activated protein kinase kinase kinase 3 (Homo sapiens), Q99759; bead-based flow cytometry, Alexa488-MEK5 binding to MEKK3; actives lie on both sides; 0 = blocked by unlabeled MEK5, 100 = vehicle; binding response (% of control), % at 10 µM; actives 1.4% (n = 290,000); AID 1529, 2009;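 active means binding response more than 3 SD above or below the average of its plate-row segment, actives on both sides; inconclusive means wells at one plate position flagged as instrument error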;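 further: Alexa488 bead fluorescence after subtracting the streptavidin-only scavenger bead signal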
Target sequence (Q99759 whole entry, looked up): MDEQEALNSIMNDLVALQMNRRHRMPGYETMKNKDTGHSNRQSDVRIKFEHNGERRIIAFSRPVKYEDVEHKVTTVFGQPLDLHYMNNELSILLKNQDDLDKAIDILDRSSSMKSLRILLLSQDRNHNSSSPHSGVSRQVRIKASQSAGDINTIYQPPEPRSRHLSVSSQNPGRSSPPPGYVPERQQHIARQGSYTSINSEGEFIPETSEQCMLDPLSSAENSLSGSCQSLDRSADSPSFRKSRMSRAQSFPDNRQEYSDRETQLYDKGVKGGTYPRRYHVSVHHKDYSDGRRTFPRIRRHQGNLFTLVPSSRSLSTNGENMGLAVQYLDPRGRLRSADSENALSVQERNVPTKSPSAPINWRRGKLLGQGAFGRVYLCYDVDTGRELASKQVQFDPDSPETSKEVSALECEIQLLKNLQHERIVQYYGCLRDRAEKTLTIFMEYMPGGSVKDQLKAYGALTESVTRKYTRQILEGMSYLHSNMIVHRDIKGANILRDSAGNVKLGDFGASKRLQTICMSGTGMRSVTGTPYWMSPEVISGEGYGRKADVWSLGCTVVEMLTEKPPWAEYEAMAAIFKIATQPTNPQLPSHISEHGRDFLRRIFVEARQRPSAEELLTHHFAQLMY
FID counter: compounds displacing fluorescent DNA intercalator, primary screen, artefact control for HCV NS3 helicase inhibitor project, biochemical, FID fluorescence; AID 1845, 2009; inhibition, % at 7.9 µM; actives 0.17% (n = 290,000); DNA fluorescent intercalator displacement; in the data active means inhibition above about 37%;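 further: 0% = vehicle and 100% = reference compound; higher means more ethidium bromide displaced from hairpin DNA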
MEKK2mut PB1 HTS: MEK5 binding signal on mutant MEKK2 PB1, primary screen, biochemical, multiplex bead flow cytometry, Alexa488-MEK5; Alexa488-MEK5 binding to MEKK2 mutant; percent response, % at 10 µM; actives 0.35% (n = 290,000); AID 1530, 2009; in the data active means percent response above about 24%, passing the limit was not always enough
T cruzi inh: inhibitors of intracellular T. cruzi growth, primary screen, luminescence, NIH3T3 host cells. AID 1885, 2009. actives 1.4% (n = 300,000). inhibition, % (no concentration beside the values). T. cruzi beta-gal in NIH3T3, 90 h;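 active means mean inhibition across valid replicates above about 55%, limit read from the data; inconclusive means mean below that limit but half or more replicates reach it; inactive means mean below it, under half of replicates reach it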;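 further: signal also drops with host cell toxicity which is not excluded here; 0% = plate median of DMSO wells and 100% = zero luminescence signal; higher percent means less beta-gal luminescence so fewer parasites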
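Incubation – ≥90 h infection period, 3 h prior cell attachment · System – NIH/3T3 fibroblasts plus reporter T. cruzi · Doses – compound pinned at 50 nL/well, DMSO · Read-out basis – percent inhibition of parasite-derived β-gal signal · Signal – luminescent β-galactosidase signal after 60 min lysis · Also added – 5000 T. cruzi trypomastigotes/well · Medium – Low-serum DMEM with 2% FBS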
NS3 helicase inh: inhibitors of HCV NS3 helicase, primary screen, biochemical, Cy5 molecular beacon fluorescence; inhibition, % at 10.9 µM; Hepatitis C virus NS3 helicase; NS3 helicase DNA unwinding; actives 0.56% (n = 290,000);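 active means inhibition above the mean of all tested compounds plus 3 SD, set per campaign, cut at about 35% in these data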;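 further: 0% = DMSO wells and 100% = thioflavine S control wells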
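Measured by: Cy5 fluorescence, 0 and 60 min reads / Assay system: NS3 helicase fragment of HCV / Control set: low DMSO, high thioflavine S at 110 µM / Times: 1 h reaction at 25 °C, ATP-initiated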
MEKK2wt PB1 HTS: modulators of MEK5 binding to wildtype MEKK2, primary screen, biochemical, multiplex bead flow cytometry, Alexa488-MEK5. actives 1.1% (n = 290,000). Alexa488-MEK5 binding to MEKK2 WT; actives lie on both sides. binding response (% of control), % at 10 µM. Mitogen-activated protein kinase kinase kinase 2 (Homo sapiens), Q9Y2U5; in the data active means binding response below about 67% or above about 130%; inconclusive means no clear call, values can overlap the other calls; inactive means in between
Starred values were filed as active, the others as inactive; ? = inconclusive; . = no result given; [ ] = dose if it differs, or a comment. In the library only some 4.1% were active in any assay of this set; here they are far more common.

SMILES	MEKK3 PB1 HTS	FID counter	MEKK2mut PB1 HTS	T cruzi inh	NS3 helicase inh	MEKK2wt PB1 HTS
O=C(C[n+]1cc(-c2ccccc2)n2c1CCCCC2)c1ccc(Br)cc1	99.0	41.9*	-6.0	20.4	-43.2	124.0
COc1cc(C(=O)NCCCNc2ccc([N+](=O)[O-])cc2)cc(OC)c1OC	103.0	6.2	-2.0	5.8	10.1	105.0
O=C1c2ccccc2C(=O)c2c(NCCCN(CCO)CCO)cccc21	106.0	89.0*	11.0	?	3.5	116.0
CC(C)C(c1nnnn1C(C)(C)C)N1CCN(c2cccc(Cl)c2)CC1 (configuration not stated)	96.0	-2.4	1.0	.	-7.2	97.0
COc1c(/C=N/Nc2ccc(C(=O)O)cc2)c(CCN(C)C(C)=O)cc2c1OCO2	94.0	-13.9	-15.0	-1.5	3.1	89.0
OC[C@@H](O)[C@@H](O[C@H]1O[C@H](CO)[C@@H](O)[C@H](O)[C@H]1O)[C@H](O)[C@@H](O)CO	81.0	-2.1	5.0	-0.3	4.6	-4.0*
COc1cc(CCC(=O)OCC(=O)Nc2ncc(Cl)cc2Cl)cc(OC)c1OC	98.0	-25.1	14.0	-7.0	3.1	93.0
O=C(c1ccccc1)c1c(-c2ccccc2)[nH]n(-c2ccccc2)c(=O)c1=O	.	.	.	-7.0	.	.
COc1ccccc1-c1nnc(Sc2nc([N+](=O)[O-])nn2C)o1	85.0	2.8	-12.0	57.7*	10.6	88.0
CCOc1cc(CNCc2cccnc2)cc(Br)c1OCC(N)=O	103.0	3.3	4.0	-11.8	-3.2	107.0
COC(=O)Cc1c[nH]c2cccc(OCC(O)CN(Cc3ccc([N+](=O)[O-])cc3)C(C)(C)C)c12 (configuration not stated)	101.0	-18.2	3.0	65.1*	6.5	101.0
CC(c1ccncn1)N(C)C(=O)c1ccc2oc(Cc3ccccc3)nc2c1 (configuration not stated)	100.0	-37.4	-4.0	2.7	-0.9	96.0
CCCn1c(-c2ccc(C(=O)OC)cc2)nc2c1c(=O)[nH]c(=O)n2Cc1ccccc1	98.0	-10.9	1.0	5.0	-5.8	96.0
Cc1c(Cl)cccc1NC(=O)C1=COCCO1	.	.	.	4.5	.	.
Cc1cc(Br)ccc1OCCN1CCCC1	89.0	15.3	-1.0	73.0*	-10.3	99.0
O=C(O)c1ccc(Cl)c(NC(=S)NC(=O)c2ccccc2[N+](=O)[O-])c1	101.0	-11.7	-10.0	-21.8	5.4	101.0
Cc1ccc2c(c1)N(CC(=O)N1CCCCC1c1cccnc1)C(=O)CO2 (configuration not stated)	106.0	5.0	3.0	60.8*	2.9	105.0
CCCC(NCC(O)COc1ccc(-c2ccccc2)cc1)c1ccccc1 (configuration not stated)	100.0	40.8*	2.0	65.6*	-72.6	123.0
C=CCn1c(O)c(N=NC(=S)Nc2ccc(OC)c(Cl)c2)c2ccccc21	92.0	-3.7	-3.0	57.1*	0.1	90.0
O=C(NCc1nc2ccccc2[nH]1)c1ccc(Cl)c(S(=O)(=O)N2CCCC2)c1	104.0	-6.3	5.0	28.3	-8.4	105.0
CCC(C)Sc1cccc(-c2nc3ccc(C)cn3c2NC2CCCCC2)c1 (configuration not stated)	.	.	.	19.8	.	.
CCCN(CCC)CC(O)CN1C(=O)N(CN2C(=O)N(CC(O)CN(CCC)CCC)C(=O)C2(C)C)C(C)(C)C1=O (configuration not stated)	100.0	7.3	-3.0	-8.2	-0.1	97.0
O=S(=O)(Nc1cccc2cccnc12)c1ccc(S(=O)(=O)N2CCCC2)cc1	100.0	-22.8	1.0	68.9*	-16.7	102.0
COc1cc(/C=N/N=C(/C(=O)c2ccccc2)c2ccccc2)cc(OC)c1O	135.0*	-17.0	0.0	14.0	-8.6	105.0
COc1cccc(Oc2cc(Cl)nc(N)n2)c1	101.0	-7.6	14.0	2.6	5.5	111.0
SMILES	MEKK3 PB1 HTS	FID counter	MEKK2mut PB1 HTS	T cruzi inh	NS3 helicase inh	MEKK2wt PB1 HTS
COc1ccc(S(=O)(=O)N2CCC(C(=O)N[C@H](C(=O)N3CCCCCC3)C(C)C)CC2)cc1	99.0	-50.9	0.0	11.1	-5.5	100.0
Cc1ncc(CN2CCCC(CCC(=O)NCc3ccccc3F)C2)s1 (configuration not stated)	102.0	-1.5	-5.0	61.0*	-1.4	96.0
Cc1ccc2cc(CN(C(=O)c3ccco3)c3ccccc3C)c(=O)[nH]c2c1	104.0	-32.8	14.0	8.4	-9.0	100.0
COc1cc2c(cc1NC(=O)c1cc(-c3ccncc3)nc3ccccc13)oc1ccccc12	92.0	-0.1	17.0	48.9	-18.9	16.0*
Cc1ccccc1NC(=S)N(Cc1cccnc1)Cc1ccccc1Cl	105.0	-7.6	-3.0	76.0*	-2.7	98.0
COc1ccc(CNC(=S)NC(C)CCc2ccccc2)cc1 (configuration not stated)	103.0	-15.4	-2.0	-4.7	-4.3	107.0
C/C(=N/NC(=O)c1cccs1)c1c(C)[nH]n(-c2nc3ccccc3s2)c1=O	139.0*	-13.5	-1.0	-0.1	1.6	100.0
O=S(=O)(NC1c2cccc3cccc(c23)C1N1CCNCC1)c1ccc(Cl)cc1 (configuration not stated)	89.0	43.2*	-13.0	35.5	-70.9	96.0
CN(CCNC(=O)CCCOc1cc(=O)n(C)c2ccccc12)Cc1ccccc1	101.0	6.1	-12.0	34.8	5.1	105.0
COc1ccc2c(c1)sc1nc(=O)ccn12	108.0	-2.0	4.0	-15.2	2.6	108.0
Cc1ccccc1NC(=S)NCC1CCN(C(C)c2ccccc2)C1 (configuration not stated)	101.0	4.8	7.0	57.8*	-2.3	115.0
O=C(COc1ccccc1)NC(=S)Nc1ccc2c(c1)Cc1ccccc1-2	110.0	0.4	-2.0	61.0*	8.6	99.0
O=C(Nc1ccc(F)cc1)Nc1cccnc1	100.0	-6.3	1.0	-5.2	1.3	98.0
